Source: ChEMBL document CHEMBL1145636, “Discovery of a novel and potent series of thieno[3,2-b]pyridine-based inhibitors of c-Met and VEGFR2 tyrosine kinases” (Bioorg Med Chem Lett, 2008)
Converted amounts (≈) assume the structure as drawn. Blank lines part the entries; values can stand above or below the compound they belong to.

Key:
[1] = target: T1, Vascular endothelial growth factor receptor 2 (Homo sapiens, UniProt P35968); test: Inhibition of GST tagged VEGFR2 expressed in Sf9 cells
In short: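 GST-fused VEGFR2 catalytic domain, baculovirus-expressed in Sf9 cells (MOI 0.1), glutathione-agarose purified; 5 nM enzyme preincubated with inhibitor and Mg-ATP on ice 4 min, then reacted on immobilized poly(Glu4,Tyr) at 30 °C for 10 min in 60 mM Hepes pH 7.5, MgCl2/MnCl2; ATP 0.6 (2× Km); Eu anti-phosphotyrosine TR-fluorescence; seven concentrations in triplicate, four-parameter IC50 fit.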

[2] = target: T2, Hepatocyte growth factor receptor (Homo sapiens, UniProt P08581); test: Inhibition of TPR-Met fusion protein assessed as Y1230-34-35 phosphorylation
Target sequence in this assay (P08581 25-1390 limits assumed): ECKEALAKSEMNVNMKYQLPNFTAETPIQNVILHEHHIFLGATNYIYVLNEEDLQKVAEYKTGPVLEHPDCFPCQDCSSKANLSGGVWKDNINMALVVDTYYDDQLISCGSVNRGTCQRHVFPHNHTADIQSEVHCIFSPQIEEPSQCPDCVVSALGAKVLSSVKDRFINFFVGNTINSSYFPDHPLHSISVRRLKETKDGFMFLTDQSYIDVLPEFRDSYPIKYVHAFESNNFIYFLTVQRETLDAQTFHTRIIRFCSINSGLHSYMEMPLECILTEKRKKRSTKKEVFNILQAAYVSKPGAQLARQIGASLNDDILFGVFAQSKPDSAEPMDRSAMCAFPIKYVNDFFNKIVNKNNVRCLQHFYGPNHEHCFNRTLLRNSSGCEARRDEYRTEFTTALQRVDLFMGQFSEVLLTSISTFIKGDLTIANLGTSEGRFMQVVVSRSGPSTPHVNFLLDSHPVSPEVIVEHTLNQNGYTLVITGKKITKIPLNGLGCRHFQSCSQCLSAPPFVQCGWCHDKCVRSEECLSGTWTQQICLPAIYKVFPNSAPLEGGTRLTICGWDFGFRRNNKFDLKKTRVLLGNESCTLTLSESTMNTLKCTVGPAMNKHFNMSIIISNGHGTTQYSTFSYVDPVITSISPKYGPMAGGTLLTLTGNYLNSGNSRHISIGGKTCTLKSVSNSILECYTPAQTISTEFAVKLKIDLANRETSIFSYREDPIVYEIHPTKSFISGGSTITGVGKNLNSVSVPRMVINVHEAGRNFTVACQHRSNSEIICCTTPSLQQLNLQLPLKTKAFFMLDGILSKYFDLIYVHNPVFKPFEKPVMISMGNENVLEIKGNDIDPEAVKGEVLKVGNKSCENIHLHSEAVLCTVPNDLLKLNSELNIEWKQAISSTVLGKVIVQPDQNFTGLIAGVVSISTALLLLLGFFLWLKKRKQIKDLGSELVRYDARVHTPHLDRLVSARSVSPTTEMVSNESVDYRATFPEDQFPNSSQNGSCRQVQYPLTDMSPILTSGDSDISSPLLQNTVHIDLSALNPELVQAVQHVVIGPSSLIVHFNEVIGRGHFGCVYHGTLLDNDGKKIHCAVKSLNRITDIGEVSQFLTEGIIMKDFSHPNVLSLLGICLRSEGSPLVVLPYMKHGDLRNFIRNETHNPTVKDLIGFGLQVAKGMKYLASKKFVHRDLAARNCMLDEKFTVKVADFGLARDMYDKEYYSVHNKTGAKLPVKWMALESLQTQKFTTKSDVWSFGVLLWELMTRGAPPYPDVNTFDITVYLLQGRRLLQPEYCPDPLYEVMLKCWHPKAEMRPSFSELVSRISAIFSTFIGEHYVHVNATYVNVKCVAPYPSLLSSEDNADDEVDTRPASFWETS

[3] = target: T2, Hepatocyte growth factor receptor; test: Inhibition of GST tagged c-Met expressed in High Five cells
Target sequence in this assay (P08581 whole entry, the tested form may be a part): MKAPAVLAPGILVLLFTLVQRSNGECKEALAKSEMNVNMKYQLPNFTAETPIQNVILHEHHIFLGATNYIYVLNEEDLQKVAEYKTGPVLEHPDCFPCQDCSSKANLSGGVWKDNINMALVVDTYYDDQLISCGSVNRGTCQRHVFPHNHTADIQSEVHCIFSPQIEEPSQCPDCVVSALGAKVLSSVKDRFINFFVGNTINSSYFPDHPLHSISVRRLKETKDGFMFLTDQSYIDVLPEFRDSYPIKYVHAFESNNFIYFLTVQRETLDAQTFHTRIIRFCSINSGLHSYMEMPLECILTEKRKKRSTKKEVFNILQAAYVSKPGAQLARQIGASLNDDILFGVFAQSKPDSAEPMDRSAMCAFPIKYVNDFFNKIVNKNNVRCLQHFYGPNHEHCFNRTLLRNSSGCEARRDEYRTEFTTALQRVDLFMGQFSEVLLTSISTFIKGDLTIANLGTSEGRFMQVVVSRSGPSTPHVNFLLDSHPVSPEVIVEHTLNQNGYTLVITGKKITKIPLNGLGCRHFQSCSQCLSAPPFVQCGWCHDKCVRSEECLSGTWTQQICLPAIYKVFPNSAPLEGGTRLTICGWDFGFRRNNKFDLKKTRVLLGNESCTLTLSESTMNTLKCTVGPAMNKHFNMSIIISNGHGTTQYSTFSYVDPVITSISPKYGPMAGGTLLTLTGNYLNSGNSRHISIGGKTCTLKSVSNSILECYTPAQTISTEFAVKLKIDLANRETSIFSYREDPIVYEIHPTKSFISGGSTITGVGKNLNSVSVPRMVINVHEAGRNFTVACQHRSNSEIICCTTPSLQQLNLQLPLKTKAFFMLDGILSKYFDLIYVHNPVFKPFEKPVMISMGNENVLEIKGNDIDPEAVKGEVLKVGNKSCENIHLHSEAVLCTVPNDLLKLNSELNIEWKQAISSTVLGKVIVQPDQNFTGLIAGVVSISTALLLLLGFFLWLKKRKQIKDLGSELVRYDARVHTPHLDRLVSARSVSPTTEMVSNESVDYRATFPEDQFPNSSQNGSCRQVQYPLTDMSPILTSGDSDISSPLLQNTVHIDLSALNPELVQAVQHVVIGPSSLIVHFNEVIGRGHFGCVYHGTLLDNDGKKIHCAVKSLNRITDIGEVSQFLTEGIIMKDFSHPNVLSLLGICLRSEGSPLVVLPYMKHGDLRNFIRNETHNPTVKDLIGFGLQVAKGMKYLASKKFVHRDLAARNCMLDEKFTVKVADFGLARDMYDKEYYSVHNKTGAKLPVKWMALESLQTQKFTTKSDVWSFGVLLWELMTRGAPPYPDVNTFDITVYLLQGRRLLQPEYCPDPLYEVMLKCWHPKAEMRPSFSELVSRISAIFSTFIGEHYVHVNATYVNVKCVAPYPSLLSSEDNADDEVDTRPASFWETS

[4] = Solubility of compound; type: physicochemical
[5] = tested on: DU-145; test: Antitumor activity in human DU145 cells xenografted mouse assessed as tumor growth inhibition at 20 mg/kg, po once daily after 11 days; type: functional; conditions: DU-145, 264 h, read-out: TGI
In short: (§1)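 Human tumor xenografts in mice; test agent given orally at 20 mg/kg once daily; efficacy expressed as percent tumor growth inhibition.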

[6] = Oral bioavailability in Sprague-Dawley rat at 5 mg/kg; type: ADME, organism-based; conditions: in vivo
In short: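 An iv reference arm received 2.5 mg/kg (four animals) in DMSO. Plasma was analysed by HPLC-triple-quadrupole MS, and %F was derived from po versus iv exposure.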

[7] = target: T1, Vascular endothelial growth factor receptor 2; test: Inhibition of human VEGFR2-dependent ERK phosphorylation in HUVEC; type: cell-based
[8] = target: Receptor-type tyrosine-protein kinase FLT3 (Homo sapiens) (UniProt P36888); test: Inhibition of Flt3 at 100 nM
In short: (§2)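 Radiometric protein kinase assays run through an outsourced kinase selectivity screening service; test agent at 100 nM, percent inhibition of each enzyme reported.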

[9] = target: Serine/threonine-protein kinase Chk1 (Homo sapiens) (UniProt O14757); test: Inhibition of CHK1 at 100 nM; in short: as §2
[10] = Tmax in Sprague-Dawley rat at 5 mg/kg, po; type: ADME, organism-based; set-up: dose 5 mg/kg, route oral; conditions: in vivo
[11] = target: Vascular endothelial growth factor receptor 3 (Homo sapiens) (UniProt P35916); test: Inhibition of VEGFR3 at 100 nM; in short: as §2
[12] = AUC in Sprague-Dawley rat at 5 mg/kg, po; type: ADME, organism-based; set-up: dose 5 mg/kg, route oral; conditions: plasma
[13] = target: Insulin-like growth factor 1 receptor (Homo sapiens) (UniProt P08069); test: Inhibition of IGF1R at 100 nM; in short: as §2
[14] = target: High affinity nerve growth factor receptor (Homo sapiens) (UniProt P04629); test: Inhibition of TrkA at 100 nM; in short: as §2
[15] = Half life in Sprague-Dawley rat at 2.5 mg/kg, iv; type: ADME, organism-based; set-up: dose 2.5 mg/kg, route intravenous; conditions: in vivo
In short: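 Female Sprague–Dawley rats were given a single iv dose of 2.5 mg/kg (four animals) in DMSO. The test material had >95% chromatographic purity. Plasma was analysed by HPLC with triple-quadrupole MS, and PK parameters were calculated from the concentration–time data.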

[16] = tested on: Canis familiaris; test: Clearance in Beagle dog at 0.8 mg/kg, iv or 5 mg/kg, po; type: ADME, organism-based, Canis lupus familiaris; conditions: in vivo
[17] = tested on: COLO 205; test: Antitumor activity in human Colo205 cells xenografted mouse assessed as tumor growth inhibition at 20 mg/kg, po once daily after 16 days; type: functional; conditions: COLO 205, 384 h, read-out: TGI; in short: as §1
[18] = target: Glycogen synthase kinase-3 beta (Homo sapiens) (UniProt P49841); test: Inhibition of GSK3-beta at 100 nM; in short: as §2
[19] = target: Macrophage-stimulating protein receptor (Homo sapiens) (UniProt Q04912); test: Inhibition of Ron at 100 nM; in short: as §2
[20] = target: Tyrosine-protein kinase JAK2 (Homo sapiens) (UniProt O60674); test: Inhibition of JAK2 at 100 nM; in short: as §2
[21] = Volume of distribution at steady state in Sprague-Dawley rat; type: ADME, organism-based; conditions: in vivo, read-out: Vdss
[22] = Inhibition of JNK1-alpha-1 at 100 nM; in short: as §2
[23] = target: Inhibitor of nuclear factor kappa-B kinase subunit beta (Homo sapiens) (UniProt O14920); test: Inhibition of IKK-beta at 100 nM; in short: as §2
[24] = target: Epidermal growth factor receptor (Homo sapiens) (UniProt P00533); test: Inhibition of EGFR at 100 nM; in short: as §2
[25] = target: Cytochrome P450 3A4 (Homo sapiens, UniProt P08684); test: Inhibition of CYP3A4 at 10 uM; type: ADME
[26] = tested on: MKN-45; test: Antitumor activity in human MKN45 cells xenografted mouse assessed as tumor growth inhibition at 20 mg/kg, po once daily after 13 days; type: functional; conditions: MKN-45, 312 h, read-out: TGI; in short: as §1
[27] = Half life in Beagle dog at 0.8 mg/kg, iv; type: ADME, organism-based, Canis lupus familiaris; set-up: dose 0.8 mg/kg, route intravenous; conditions: in vivo
[28] = Cmax in Sprague-Dawley rat at 5 mg/kg, po; type: ADME, organism-based; set-up: dose 5 mg/kg, route oral; conditions: in vivo
[29] = Tmax in Beagle dog at 5 mg/kg, po; type: ADME, organism-based, Canis lupus familiaris; set-up: dose 5 mg/kg, route oral; conditions: in vivo
[30] = tested on: HOS-TE85; test: Antitumor activity in human MNNGHOS cells xenografted mouse assessed as tumor growth inhibition at 20 mg/kg, po once daily after 26 days; type: functional; conditions: HOS-TE85, 624 h, read-out: TGI; in short: as §1
[31] = target: Tyrosine-protein kinase ABL1 (Homo sapiens) (UniProt P00519); test: Inhibition of Abl at 100 nM; in short: as §2
[32] = target: Mast/stem cell growth factor receptor Kit (Homo sapiens) (UniProt P10721); test: Inhibition of c-Kit at 100 nM; in short: as §2
Sequence of Mast/stem cell growth factor receptor Kit (Homo sapiens) (P10721 whole entry): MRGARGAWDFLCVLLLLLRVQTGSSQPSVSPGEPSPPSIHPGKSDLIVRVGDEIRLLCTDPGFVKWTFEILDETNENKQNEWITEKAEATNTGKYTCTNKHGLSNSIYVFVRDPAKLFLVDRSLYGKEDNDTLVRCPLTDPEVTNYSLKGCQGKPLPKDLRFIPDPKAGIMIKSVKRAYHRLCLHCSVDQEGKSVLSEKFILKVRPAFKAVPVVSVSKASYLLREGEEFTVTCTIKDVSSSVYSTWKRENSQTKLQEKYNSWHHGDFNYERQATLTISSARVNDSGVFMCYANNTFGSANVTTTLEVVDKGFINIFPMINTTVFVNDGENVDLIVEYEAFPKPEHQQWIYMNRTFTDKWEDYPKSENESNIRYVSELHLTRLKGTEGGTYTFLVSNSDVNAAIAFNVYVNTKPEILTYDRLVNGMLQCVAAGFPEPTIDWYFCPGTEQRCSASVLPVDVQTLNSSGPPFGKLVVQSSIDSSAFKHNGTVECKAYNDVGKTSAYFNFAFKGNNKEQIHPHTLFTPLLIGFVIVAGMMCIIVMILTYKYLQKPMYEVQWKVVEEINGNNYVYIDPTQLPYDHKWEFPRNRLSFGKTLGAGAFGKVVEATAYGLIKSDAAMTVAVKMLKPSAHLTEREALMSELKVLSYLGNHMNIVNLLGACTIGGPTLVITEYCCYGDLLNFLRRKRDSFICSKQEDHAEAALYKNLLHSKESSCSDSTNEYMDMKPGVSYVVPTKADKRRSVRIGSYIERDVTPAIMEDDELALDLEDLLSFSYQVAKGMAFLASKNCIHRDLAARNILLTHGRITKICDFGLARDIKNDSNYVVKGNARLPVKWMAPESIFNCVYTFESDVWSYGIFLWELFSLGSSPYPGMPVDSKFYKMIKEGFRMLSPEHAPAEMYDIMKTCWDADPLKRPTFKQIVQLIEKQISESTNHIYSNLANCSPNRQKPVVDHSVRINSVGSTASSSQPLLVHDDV

[33] = tested on: Canis familiaris; test: AUC in Beagle dog at 5 mg/kg, po; type: ADME, organism-based, Canis lupus familiaris, Plasma; set-up: dose 5 mg/kg, route oral; conditions: in vivo
[34] = target: Angiopoietin-1 receptor (Homo sapiens) (UniProt Q02763); test: Inhibition of Tie2 at 100 nM; in short: as §2
[35] = tested on: Canis familiaris; test: Oral bioavailability in Beagle dog at 5 mg/kg; type: ADME, organism-based, Canis lupus familiaris; conditions: in vivo
[36] = Volume of distribution at steady state in Beagle dog at 0.8 mg/kg, iv or 5 mg/kg, po; type: ADME, organism-based, Canis lupus familiaris; conditions: in vivo, read-out: Vdss
[37] = Clearance in Sprague-Dawley rat; type: ADME, organism-based; conditions: in vivo
[38] = target: Vascular endothelial growth factor receptor 1 (Homo sapiens) (UniProt P17948); test: Inhibition of VEGFR1 at 100 nM; in short: as §2
[39] = Cmax in Beagle dog at 5 mg/kg, po; type: ADME, organism-based, Canis lupus familiaris; set-up: dose 5 mg/kg, route oral; conditions: in vivo
[40] = tested on: HCT-116; test: Antitumor activity in human HCT116 cells xenografted mouse assessed as tumor growth inhibition at 20 mg/kg, po once daily after 14 days; type: functional; conditions: HCT-116, 336 h, read-out: TGI; in short: as §1

T1 sequence (P35968 whole entry, the tested form may be a part): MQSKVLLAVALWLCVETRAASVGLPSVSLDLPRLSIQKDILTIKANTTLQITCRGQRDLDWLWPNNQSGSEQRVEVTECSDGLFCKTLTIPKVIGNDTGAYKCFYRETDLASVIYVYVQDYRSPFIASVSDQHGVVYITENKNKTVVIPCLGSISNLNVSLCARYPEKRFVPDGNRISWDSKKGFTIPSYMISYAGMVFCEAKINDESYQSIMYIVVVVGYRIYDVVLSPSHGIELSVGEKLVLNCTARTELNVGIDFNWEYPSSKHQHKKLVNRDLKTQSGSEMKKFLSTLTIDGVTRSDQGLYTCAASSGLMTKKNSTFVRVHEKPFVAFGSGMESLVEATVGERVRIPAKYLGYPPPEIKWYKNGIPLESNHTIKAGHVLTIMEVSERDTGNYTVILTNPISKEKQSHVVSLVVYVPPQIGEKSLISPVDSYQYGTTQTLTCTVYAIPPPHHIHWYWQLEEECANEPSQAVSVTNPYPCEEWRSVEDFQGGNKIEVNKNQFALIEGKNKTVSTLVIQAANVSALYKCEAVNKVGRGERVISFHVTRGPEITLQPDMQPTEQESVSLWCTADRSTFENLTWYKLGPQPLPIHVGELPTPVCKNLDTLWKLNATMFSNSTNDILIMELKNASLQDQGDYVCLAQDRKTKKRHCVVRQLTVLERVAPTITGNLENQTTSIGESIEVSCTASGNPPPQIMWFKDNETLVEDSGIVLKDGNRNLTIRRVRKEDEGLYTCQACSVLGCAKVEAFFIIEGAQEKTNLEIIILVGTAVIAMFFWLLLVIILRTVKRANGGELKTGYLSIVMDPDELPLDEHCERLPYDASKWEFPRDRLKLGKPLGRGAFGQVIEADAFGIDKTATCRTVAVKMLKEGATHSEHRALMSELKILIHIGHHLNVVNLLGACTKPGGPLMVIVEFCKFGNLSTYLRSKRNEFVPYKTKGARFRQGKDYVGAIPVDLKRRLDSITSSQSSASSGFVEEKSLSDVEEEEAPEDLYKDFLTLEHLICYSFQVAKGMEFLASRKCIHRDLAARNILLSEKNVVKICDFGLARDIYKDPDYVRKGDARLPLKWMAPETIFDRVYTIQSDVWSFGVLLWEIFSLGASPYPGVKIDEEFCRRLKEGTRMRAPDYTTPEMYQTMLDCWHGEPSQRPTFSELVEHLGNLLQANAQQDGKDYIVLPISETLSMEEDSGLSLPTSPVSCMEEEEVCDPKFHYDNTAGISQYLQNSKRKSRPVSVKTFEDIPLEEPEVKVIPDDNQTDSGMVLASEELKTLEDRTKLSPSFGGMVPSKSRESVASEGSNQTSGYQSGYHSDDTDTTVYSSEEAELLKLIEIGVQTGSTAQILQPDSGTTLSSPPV

Structure (SMILES): CCn1ccnc1-c1cc2nccc(Oc3ccc(NC(=S)NC(=O)Cc4ccccc4)cc3F)c2s1
IC50 [2]: 35 nM
IC50 [3]: 108 nM
IC50 [1]: 25 nM

Structure (SMILES): O=C(Cc1ccccc1)NC(=S)Nc1ccc(Oc2ccnc3cc(-c4ccoc4)sc23)c(F)c1
IC50 [3]: 74 nM
IC50 [1]: 593 nM

Structure (SMILES): O=C(Cc1ccccc1)NC(=S)Nc1ccc(Oc2ccnc3cc(-c4cccs4)sc23)c(F)c1
IC50 [1]: 32 nM

Structure (SMILES): Cn1ncnc1-c1cc2nccc(Oc3ccc(NC(=S)NC(=O)Cc4ccccc4)cc3F)c2s1
IC50 [2]: 20 nM
IC50 [3]: 69 nM
IC50 [1]: 28 nM

Structure (SMILES): CCn1cnc(-c2cc3nccc(Oc4ccc(NC(=S)NC(=O)Cc5ccccc5)cc4F)c3s2)c1
IC50 [2]: 22 nM
IC50 [3]: 52 nM
IC50 [1]: 11 nM

Structure (SMILES): O=C(Cc1ccccc1)NC(=S)Nc1ccc(Oc2ccnc3cc(-c4cncnc4)sc23)c(F)c1
IC50 [2]: 5000 nM
IC50 [3]: 63 nM
IC50 [1]: 175 nM

Structure (SMILES): O=C(Cc1ccccc1)NC(=S)Nc1ccc(Oc2ccnc3cc(-c4ccccn4)sc23)c(F)c1
IC50 [1]: 17 nM

Structure (SMILES): Cn1ccnc1-c1cc2nccc(Oc3ccc(NC(=S)NC(=O)Cc4ccccc4)cc3F)c2s1
solubility [4]: 1.7 µg/mL (≈ 3.28 µM)
IC50 [1]: 10 nM

Structure (SMILES): COc1cc2nccc(Oc3ccc(NC(=S)NC(=O)Cc4ccccc4)cc3F)c2cc1OC
IC50 [1]: 32 nM

Structure (SMILES): Cn1cccc1-c1cc2nccc(Oc3ccc(NC(=S)NC(=O)Cc4ccccc4)cc3F)c2s1
IC50 [2]: 108 nM
IC50 [3]: 49 nM
IC50 [1]: 31 nM

Structure (SMILES): O=C(Cc1ccccc1)NC(=S)Nc1ccc(Oc2ccnc3cc(-c4nccs4)sc23)c(F)c1
IC50 [2]: 28 nM
IC50 [3]: 65 nM
IC50 [1]: 17 nM

Structure (SMILES): Cn1cnc(-c2cc3nccc(Oc4ccc(NC(=S)NC(=O)Cc5ccccc5)cc4F)c3s2)c1
inhibition in vivo at 20 mg/kg [5]: 57%
bioavailability [6]: 12%
IC50 [7]: 30 nM
inhibition [8]: 96%
inhibition [9]: < 5%
Tmax [10]: 3.5 h
inhibition [11]: 100%
AUC [12]: 0.74 µM·h
inhibition [13]: < 5%
solubility [4]: 30 µg/mL (≈ 58 µM)
inhibition [14]: 99%
half-life [15]: 1.2 h
CL [16]: 18.3 mL/min/kg
inhibition in vivo at 20 mg/kg [17]: 41%
inhibition [18]: < 5%
inhibition [19]: 80%
inhibition [20]: < 5%
Vd [21]: 0.25 L/kg
IC50 [2]: 12 nM
inhibition [22]: < 5%
inhibition [23]: < 5%
inhibition [24]: < 5%
Inhibition [25]: Not Active
inhibition in vivo at 20 mg/kg [26]: 94%
half-life [27]: 5.8 h
Cmax [28]: 140 nM
Tmax [29]: 1.1 h
inhibition in vivo at 20 mg/kg [30]: 61%
inhibition [31]: 91%
inhibition [32]: 92%
AUC [33]: 0.74 µM·h
inhibition [34]: 81%
F [35]: 42%
IC50 [1]: 10 nM
Vd [36]: 1.5 L/kg
clearance [37]: 5.5 mL/min/kg
inhibition [38]: 91%
Cmax [39]: 210 nM
inhibition in vivo at 20 mg/kg [40]: 41%

Structure (SMILES): Cn1cc(-c2cc3nccc(Oc4ccc(NC(=S)NC(=O)Cc5ccccc5)cc4F)c3s2)cn1
IC50 [3]: 24 nM
IC50 [1]: 25 nM

Structure (SMILES): O=C(Cc1ccccc1)NC(=S)Nc1ccc(Oc2ccnc3cc(-c4cccnc4)sc23)c(F)c1
IC50 [1]: 113 nM

Structure (SMILES): O=C(Cc1ccccc1)NC(=S)Nc1ccc(Oc2ccnc3cc(-c4ncccn4)sc23)c(F)c1
IC50 [1]: 94 nM

Results, then the compound that gave them:

IC50 [1]: 1130 nM
Structure (SMILES): O=C(Cc1ccccc1)NC(=S)Nc1ccc(Oc2ccnc3ccsc23)c(F)c1

IC50 [3]: 125 nM
IC50 [1]: 289 nM
Structure (SMILES): O=C(Cc1ccccc1)NC(=S)Nc1ccc(Oc2ccnc3cc(C(=O)N4CCOCC4)sc23)c(F)c1

IC50 [3]: 60 nM
IC50 [1]: 145 nM
Structure (SMILES): O=C(Cc1ccccc1)NC(=S)Nc1ccc(Oc2ccnc3cc(-c4nncs4)sc23)c(F)c1

IC50 [1]: 129 nM
Structure (SMILES): NC(=O)c1cc2nccc(Oc3ccc(NC(=S)NC(=O)Cc4ccccc4)cc3F)c2s1

IC50 [1]: 346 nM
Structure (SMILES): CSc1cc2nccc(Oc3ccc(NC(=S)NC(=O)Cc4ccccc4)cc3F)c2s1

IC50 [3]: 193 nM
IC50 [1]: 344 nM
Structure (SMILES): CN1CCN(C(=O)c2cc3nccc(Oc4ccc(NC(=S)NC(=O)Cc5ccccc5)cc4F)c3s2)CC1

IC50 [3]: 130 nM
IC50 [1]: 127 nM
Structure (SMILES): O=C(Cc1ccccc1)NC(=S)Nc1ccc(Oc2ccnc3cc(C(=O)c4ccco4)sc23)c(F)c1

IC50 [1]: 561 nM
Structure (SMILES): CC(O)c1cc2nccc(Oc3ccc(NC(=S)NC(=O)Cc4ccccc4)cc3F)c2s1 (configuration not stated)

IC50 [3]: 54 nM
IC50 [1]: 9 nM
Structure (SMILES): O=C(Cc1ccccc1)NC(=S)Nc1ccc(Oc2ccnc3cc(C(=O)N4CCCC4)sc23)c(F)c1

IC50 [3]: 114 nM
IC50 [1]: 386 nM
Structure (SMILES): CCN(CC)C(=O)c1cc2nccc(Oc3ccc(NC(=S)NC(=O)Cc4ccccc4)cc3F)c2s1

IC50 [1]: 133 nM
Structure (SMILES): CNC(=O)c1cc2nccc(Oc3ccc(NC(=S)NC(=O)Cc4ccccc4)cc3F)c2s1

IC50 [1]: 19 nM
Structure (SMILES): CN(C)C(=O)c1cc2nccc(Oc3ccc(NC(=S)NC(=O)Cc4ccccc4)cc3F)c2s1

IC50 [1]: 90 nM
Structure (SMILES): COC(=O)c1cc2nccc(Oc3ccc(NC(=S)NC(=O)Cc4ccccc4)cc3F)c2s1
